From ChEMBL document CHEMBL5696442, “Discovery of type II inhibitors of TGFβ-activated kinase 1 (TAK1) and mitogen-activated protein kinase kinase kinase kinase 2 (MAP4K2)” (J Med Chem, 2015) come the findings set out here.

Active and inactive are the calls of the source. The rule behind the calls is not given here.

Assay [1] addresses T1, EKC/KEOPS complex subunit TP53RK (Homo sapiens) (UniProt Q96S44).
T1 sequence (whole entry): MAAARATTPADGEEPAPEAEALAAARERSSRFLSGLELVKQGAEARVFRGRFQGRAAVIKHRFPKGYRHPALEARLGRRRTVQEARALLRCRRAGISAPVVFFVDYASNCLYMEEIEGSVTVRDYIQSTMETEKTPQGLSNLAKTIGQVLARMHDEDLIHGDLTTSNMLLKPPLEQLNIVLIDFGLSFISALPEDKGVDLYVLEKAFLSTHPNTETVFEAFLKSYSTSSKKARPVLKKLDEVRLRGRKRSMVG
Nature of the assay: Inhibition of PRPK ATP Loop labeling site in human Huh-7 cells at 1 uM by KiNativ Profiling analysis relative to control. Format: cell-based.

The target in assay [2] is Serine/threonine-protein kinase 24 (Homo sapiens) (UniProt Q9Y6E0). Nature of the assay: Inhibition of MST3 Lys2 labeling site harbouring IHRDIKAANVLLSEHGEVK in human Huh-7 cell lysate at 1 uM by KiNativ Profiling analysis relative to control. The format is subcellular.
Assay [3] addresses Tyrosine-protein kinase receptor TYRO3 (Homo sapiens) (UniProt Q06418). Kind of assay: Inhibition of TYRO3 (unknown origin) at 1 uM by Ambit Kinomescan binding assay relative to control.
Assay [4] has as its system Tyrosine-protein kinase ABL1 (Homo sapiens), P00519 [H396P]. Kind of assay: Inhibition of nonphosphorylated ABL1 H396P mutant (unknown origin) at 1 uM by Ambit Kinomescan binding assay relative to control.
The target of assay [5] is Serine/threonine-protein kinase PknB (Mycobacterium tuberculosis) (UniProt P9WI81). Kind of assay: Inhibition of Mycobacterium tuberculosis PKNB at 1 uM by Ambit Kinomescan binding assay relative to control. In outline: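 In vitro ATP-site competition binding assay against a panel of over 420 kinases (KinomeScan), with compound tested at 10 or 1 μM.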
The target of assay [6] is T2, Serine/threonine-protein kinase tousled-like 1 (Homo sapiens) (UniProt Q9UKI8).
T2 sequence (whole entry): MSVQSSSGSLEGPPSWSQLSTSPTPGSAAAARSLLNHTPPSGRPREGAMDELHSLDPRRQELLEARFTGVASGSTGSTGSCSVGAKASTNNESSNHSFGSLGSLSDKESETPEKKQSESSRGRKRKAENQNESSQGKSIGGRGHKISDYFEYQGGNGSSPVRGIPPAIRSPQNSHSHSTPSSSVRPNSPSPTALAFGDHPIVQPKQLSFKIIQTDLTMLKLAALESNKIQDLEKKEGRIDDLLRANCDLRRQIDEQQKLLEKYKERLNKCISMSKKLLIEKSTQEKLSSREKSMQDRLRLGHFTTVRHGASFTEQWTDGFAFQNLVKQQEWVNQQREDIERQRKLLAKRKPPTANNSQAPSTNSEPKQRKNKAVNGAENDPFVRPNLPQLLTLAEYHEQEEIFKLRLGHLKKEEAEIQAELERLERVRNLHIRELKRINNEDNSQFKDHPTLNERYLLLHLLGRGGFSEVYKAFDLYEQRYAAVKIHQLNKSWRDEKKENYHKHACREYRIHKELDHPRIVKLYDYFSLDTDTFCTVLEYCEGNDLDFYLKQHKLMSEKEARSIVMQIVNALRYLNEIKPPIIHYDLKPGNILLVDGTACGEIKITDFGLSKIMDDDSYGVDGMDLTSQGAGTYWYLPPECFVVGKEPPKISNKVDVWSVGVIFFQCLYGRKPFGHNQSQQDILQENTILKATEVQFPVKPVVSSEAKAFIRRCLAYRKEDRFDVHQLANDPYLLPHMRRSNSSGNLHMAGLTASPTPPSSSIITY
Nature of the assay: Inhibition of TLK1 (unknown origin) at 10 uM by Ambit Kinomescan binding assay.

Assay [7] has as its target T3, Dual specificity mitogen-activated protein kinase kinase 4 (Homo sapiens) (UniProt P45985).
T3 sequence (whole entry): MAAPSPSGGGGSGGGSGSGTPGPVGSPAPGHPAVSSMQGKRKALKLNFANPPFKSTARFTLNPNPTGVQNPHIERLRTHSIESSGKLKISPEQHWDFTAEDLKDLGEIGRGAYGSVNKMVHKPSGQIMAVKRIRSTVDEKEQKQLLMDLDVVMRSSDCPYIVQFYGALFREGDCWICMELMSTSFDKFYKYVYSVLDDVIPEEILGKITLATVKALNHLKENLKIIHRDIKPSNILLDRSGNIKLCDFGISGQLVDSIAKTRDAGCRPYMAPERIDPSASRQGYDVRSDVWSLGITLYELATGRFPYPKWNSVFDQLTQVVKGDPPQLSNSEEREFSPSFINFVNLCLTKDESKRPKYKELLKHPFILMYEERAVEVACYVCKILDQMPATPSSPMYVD
Nature of the assay: Inhibition of MEK4 (unknown origin) at 10 uM by Ambit Kinomescan binding assay.

The target in assay [8] is Serine/threonine-protein kinase 26 (Homo sapiens) (UniProt Q9P289). Kind of assay: Inhibition of MST4 ATP labeling site in human Huh-7 cells at 1 uM by KiNativ Profiling analysis relative to control. The format is cell-based.
Assay [9] addresses AP2-associated protein kinase 1 (Homo sapiens) (UniProt Q2M2I8). Nature of the assay: Inhibition of AAK1 (unknown origin) at 10 uM by Ambit Kinomescan binding assay.
Assay [10] addresses Serine/threonine-protein kinase pim-1 (Homo sapiens) (UniProt P11309). Nature of the assay: Inhibition of PIM1 (unknown origin) at 10 uM by Ambit Kinomescan binding assay.

Chain of Serine/threonine-protein kinase pim-1 (Homo sapiens) (P11309 whole entry, looked up): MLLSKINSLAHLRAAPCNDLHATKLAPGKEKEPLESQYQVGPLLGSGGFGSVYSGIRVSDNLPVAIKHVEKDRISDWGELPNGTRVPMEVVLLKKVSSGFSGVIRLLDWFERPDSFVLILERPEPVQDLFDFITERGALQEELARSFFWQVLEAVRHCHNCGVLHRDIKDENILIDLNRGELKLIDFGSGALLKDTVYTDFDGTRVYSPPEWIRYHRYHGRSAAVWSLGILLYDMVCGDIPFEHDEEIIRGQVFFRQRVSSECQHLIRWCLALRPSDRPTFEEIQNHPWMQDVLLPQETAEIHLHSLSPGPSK
Chain of Serine/threonine-protein kinase 26 (Homo sapiens) (Q9P289 2-416 limits assumed): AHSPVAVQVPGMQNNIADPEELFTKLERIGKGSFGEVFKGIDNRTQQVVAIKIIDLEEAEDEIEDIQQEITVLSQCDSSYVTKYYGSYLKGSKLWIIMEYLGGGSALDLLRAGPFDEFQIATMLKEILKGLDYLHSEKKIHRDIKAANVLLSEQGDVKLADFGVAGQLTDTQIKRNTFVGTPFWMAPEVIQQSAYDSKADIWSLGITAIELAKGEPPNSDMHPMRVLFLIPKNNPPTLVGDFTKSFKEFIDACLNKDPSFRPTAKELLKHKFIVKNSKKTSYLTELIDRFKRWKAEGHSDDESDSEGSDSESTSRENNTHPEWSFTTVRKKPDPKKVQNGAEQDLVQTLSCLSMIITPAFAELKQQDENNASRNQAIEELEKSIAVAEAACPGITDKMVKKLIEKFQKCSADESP
Chain of Serine/threonine-protein kinase 24 (Homo sapiens) (Q9Y6E0 whole entry, looked up): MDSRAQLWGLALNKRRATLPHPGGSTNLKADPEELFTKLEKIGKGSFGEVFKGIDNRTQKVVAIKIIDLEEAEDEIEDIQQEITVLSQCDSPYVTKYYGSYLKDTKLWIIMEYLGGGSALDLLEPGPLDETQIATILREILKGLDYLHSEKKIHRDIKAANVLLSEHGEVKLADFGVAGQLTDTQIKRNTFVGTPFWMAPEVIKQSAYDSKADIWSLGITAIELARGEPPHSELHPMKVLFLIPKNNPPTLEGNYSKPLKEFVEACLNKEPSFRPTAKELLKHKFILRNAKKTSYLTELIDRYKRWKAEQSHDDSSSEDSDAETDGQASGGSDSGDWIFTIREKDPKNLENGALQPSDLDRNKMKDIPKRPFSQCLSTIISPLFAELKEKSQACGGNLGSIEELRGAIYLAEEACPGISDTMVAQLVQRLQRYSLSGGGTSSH
Chain of AP2-associated protein kinase 1 (Homo sapiens) (Q2M2I8 whole entry, looked up): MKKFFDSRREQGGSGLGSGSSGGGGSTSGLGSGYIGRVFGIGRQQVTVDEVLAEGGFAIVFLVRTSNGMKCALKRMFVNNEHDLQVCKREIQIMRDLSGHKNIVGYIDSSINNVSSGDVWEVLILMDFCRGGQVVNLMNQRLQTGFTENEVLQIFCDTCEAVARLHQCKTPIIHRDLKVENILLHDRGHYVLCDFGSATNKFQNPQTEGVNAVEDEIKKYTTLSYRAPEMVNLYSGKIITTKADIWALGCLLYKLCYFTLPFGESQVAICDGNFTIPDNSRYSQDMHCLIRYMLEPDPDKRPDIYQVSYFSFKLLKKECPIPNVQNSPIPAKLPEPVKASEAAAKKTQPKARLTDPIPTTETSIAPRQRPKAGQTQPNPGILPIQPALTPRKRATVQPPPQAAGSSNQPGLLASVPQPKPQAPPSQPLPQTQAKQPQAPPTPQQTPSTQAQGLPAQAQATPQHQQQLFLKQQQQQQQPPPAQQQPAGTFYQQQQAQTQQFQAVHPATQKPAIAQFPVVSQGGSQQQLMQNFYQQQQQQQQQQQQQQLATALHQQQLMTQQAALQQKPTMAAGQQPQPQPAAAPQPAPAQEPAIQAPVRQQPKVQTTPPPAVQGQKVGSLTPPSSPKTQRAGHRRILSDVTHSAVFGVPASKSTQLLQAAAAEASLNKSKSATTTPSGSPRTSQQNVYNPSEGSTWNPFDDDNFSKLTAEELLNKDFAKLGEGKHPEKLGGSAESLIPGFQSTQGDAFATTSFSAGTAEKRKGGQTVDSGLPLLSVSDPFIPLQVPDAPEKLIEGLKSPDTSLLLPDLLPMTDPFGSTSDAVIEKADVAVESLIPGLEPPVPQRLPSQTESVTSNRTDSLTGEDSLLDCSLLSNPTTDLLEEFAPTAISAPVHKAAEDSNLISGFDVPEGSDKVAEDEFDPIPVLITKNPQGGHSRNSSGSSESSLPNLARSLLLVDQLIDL
Chain of Tyrosine-protein kinase receptor TYRO3 (Homo sapiens) (Q06418 whole entry): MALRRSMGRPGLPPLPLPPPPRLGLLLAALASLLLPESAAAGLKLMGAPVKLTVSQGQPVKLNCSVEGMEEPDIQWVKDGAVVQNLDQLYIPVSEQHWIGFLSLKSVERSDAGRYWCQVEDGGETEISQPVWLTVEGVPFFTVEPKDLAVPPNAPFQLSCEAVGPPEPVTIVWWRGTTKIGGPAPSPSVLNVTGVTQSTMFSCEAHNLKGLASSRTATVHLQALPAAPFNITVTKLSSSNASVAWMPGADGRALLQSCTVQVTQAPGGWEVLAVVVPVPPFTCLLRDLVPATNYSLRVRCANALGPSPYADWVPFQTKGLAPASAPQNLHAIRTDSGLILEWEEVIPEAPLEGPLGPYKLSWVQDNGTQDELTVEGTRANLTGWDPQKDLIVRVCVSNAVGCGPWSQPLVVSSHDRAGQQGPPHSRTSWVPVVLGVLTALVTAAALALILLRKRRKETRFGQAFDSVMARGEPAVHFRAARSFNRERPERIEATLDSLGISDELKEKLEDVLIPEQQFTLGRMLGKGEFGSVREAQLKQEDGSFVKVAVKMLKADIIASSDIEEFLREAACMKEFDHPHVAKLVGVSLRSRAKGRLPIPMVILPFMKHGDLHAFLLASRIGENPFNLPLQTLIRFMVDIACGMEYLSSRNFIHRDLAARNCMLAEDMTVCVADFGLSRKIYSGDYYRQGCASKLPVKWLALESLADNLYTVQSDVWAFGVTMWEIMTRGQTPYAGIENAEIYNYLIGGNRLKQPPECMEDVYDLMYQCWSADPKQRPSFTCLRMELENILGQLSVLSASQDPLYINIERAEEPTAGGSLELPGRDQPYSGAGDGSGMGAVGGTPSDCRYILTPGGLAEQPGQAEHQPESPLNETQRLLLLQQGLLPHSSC
Chain of Serine/threonine-protein kinase PknB (Mycobacterium tuberculosis) (P9WI81 whole entry): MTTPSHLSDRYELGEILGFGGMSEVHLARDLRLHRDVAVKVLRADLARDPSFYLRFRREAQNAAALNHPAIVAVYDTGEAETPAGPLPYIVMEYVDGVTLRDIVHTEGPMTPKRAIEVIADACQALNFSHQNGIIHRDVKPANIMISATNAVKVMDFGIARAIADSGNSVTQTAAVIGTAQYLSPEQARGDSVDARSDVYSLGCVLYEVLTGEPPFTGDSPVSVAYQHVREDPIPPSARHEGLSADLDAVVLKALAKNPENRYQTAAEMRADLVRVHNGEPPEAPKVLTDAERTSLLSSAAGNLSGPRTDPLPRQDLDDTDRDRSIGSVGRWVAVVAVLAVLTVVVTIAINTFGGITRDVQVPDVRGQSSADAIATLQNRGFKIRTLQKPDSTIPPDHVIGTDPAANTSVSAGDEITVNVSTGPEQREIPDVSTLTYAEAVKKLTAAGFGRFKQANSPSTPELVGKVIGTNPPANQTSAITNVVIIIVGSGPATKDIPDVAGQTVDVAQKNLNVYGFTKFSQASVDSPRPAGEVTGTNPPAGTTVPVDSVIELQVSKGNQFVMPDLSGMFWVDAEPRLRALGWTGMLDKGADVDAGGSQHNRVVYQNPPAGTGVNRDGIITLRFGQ

On to `CNc1cc(Oc2cc(C(=O)Nc3cc(N4CCN(C)CC4)cc(C(F)(F)F)c3)ccc2C)ncn1`, for which the inhibition is 22.9% in [1] and 15.9% in assay [2].
In the case of `CCN1CCN(Cc2ccc(NC(=O)c3ccc(C)c(/C=C/c4cnc5[nH]ccc5c4OC)c3)cc2C(F)(F)F)CC1`, the values for the inhibition in assay [3], in assay [4] and in [5] were 76%, 0% and 84%, respectively.
Turning to `CCN1CCN(Cc2ccc(NC(=O)c3ccc(C)c(Oc4ccnc5[nH]ccc45)c3)cc2C(F)(F)F)CC1`, the inhibition result in [6], in assay [7], in assay [9] and in assay [10] was “inactive” in each case. Further, the inhibition in [8] amounted to 18%.
